{
  "source": "ChEMBL document CHEMBL3576866",
  "about": "“Discovery of a Cyclic Boronic Acid β-Lactamase Inhibitor (RPX7009) with Utility vs Class A Serine Carbapenemases” (J Med Chem, 2015)",
  "key": {"Klebsiella pneumoniae [1]": {"system": "Klebsiella pneumoniae", "experiment": "Inhibition of Klebsiella pneumoniae KP1087 KPC-2 assessed as biapenem MIC at 4 ug/ml by broth microdilution method"}, "Klebsiella pneumoniae [2]": {"system": "Klebsiella pneumoniae", "experiment": "Inhibition of Klebsiella pneumoniae KP1087 CTX-M-15 assessed as biapenem MIC at 4 ug/ml by broth microdilution method"}, "Klebsiella pneumoniae [3]": {"system": "Klebsiella pneumoniae", "experiment": "Inhibition of Klebsiella pneumoniae KP1004 SHV-11 assessed as meropenem MIC at 4 ug/ml by broth microdilution method", "outline": "(§1)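 CLSI broth microdilution (M07-A9, 2012) MIC of the carbapenem against clinical serine carbapenemase-producing strain, tested alone and with the inhibitor held at a fixed 4 μg/mL.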"}, "Klebsiella pneumoniae [4]": {"system": "Klebsiella pneumoniae", "experiment": "Inhibition of Klebsiella pneumoniae KP1087 CTX-M-15 assessed as meropenem MIC at 4 ug/ml by broth microdilution method", "outline": "as §1"}, "[5]": {"molecular_target": "Urokinase-type plasminogen activator (Homo sapiens, UniProt P00749)", "experiment": "Inhibition of urokinase (unknown origin) using NGK-pNA as substrate preincubated for 10 mins followed by substrate addition measured for 30 mins by spectrophotometric analysis", "outline": "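Urokinase, from a commercial source, in 50 mM Tris-HCl, pH 8.5, 38 mM NaCl. Mixed with inhibitor at various concentrations for 10 min at 37 °C, then NGK-pNA (listed at 100 μM) added and absorbance monitored for 30 min. Rates were relative to untreated; IC50 is the concentration giving 50% inhibition.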"}, "[6]": {"experiment": "Inhibition of elastase (unknown origin) using Suc-AAPA-pNA as substrate preincubated for 10 mins followed by substrate addition measured for 30 mins by spectrophotometric analysis", "parameters": "species or system Homo sapiens", "outline": "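Elastase from a commercial source in 25 mM Tris-HCl, pH 8.0. Inhibitor at various concentrations was preincubated 10 min at 37 °C. Suc-AAPA-pNA (listed at 50 μM) was added and absorbance followed for 30 min. Rates were relative to untreated; IC50 is the concentration giving 50% inhibition.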"}, "[7]": {"molecular_target": "Lysosomal protective protein (Homo sapiens, UniProt P10619)", "sequence (P10619 29-326 limits assumed)": "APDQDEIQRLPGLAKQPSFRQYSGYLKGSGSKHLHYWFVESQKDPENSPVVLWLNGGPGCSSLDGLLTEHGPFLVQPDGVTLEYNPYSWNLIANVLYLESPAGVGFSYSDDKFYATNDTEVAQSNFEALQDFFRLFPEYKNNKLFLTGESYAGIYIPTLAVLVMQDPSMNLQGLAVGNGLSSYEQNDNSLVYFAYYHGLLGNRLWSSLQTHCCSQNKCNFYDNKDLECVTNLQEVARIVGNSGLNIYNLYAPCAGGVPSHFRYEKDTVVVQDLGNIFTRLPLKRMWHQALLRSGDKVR", "sequence (P10619 327-480 limits assumed)": "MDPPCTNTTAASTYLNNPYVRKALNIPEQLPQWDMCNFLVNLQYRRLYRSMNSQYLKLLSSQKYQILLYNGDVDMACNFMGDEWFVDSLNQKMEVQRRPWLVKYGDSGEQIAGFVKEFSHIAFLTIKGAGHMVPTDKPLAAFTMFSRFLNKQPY", "experiment": "Inhibition of cathepsin A (unknown origin) using MCA-RPPGFSAFK-Dnp as substrate preincubated for 10 mins followed by substrate addition measured for 30 mins by […] analysis"}, "[8]": {"experiment": "Cmax in rat at 300 mg/kg, iv administered as 0.5 hrs infusion by HPLC-MS method", "format": "ADME, organism-based", "parameters": "dose 300 mg/kg, route intravenous", "conditions": "in vivo"}, "[9]": {"experiment": "Volume of distribution in rat at 300 mg/kg, iv administered as 0.5 hrs infusion by HPLC-MS method", "format": "ADME, organism-based", "conditions": "in vivo"}, "[10]": {"experiment": "Clearance in rat at 1000 mg/kg, iv administered as 0.5 hrs infusion by HPLC-MS method", "format": "ADME, organism-based", "conditions": "in vivo"}, "[11]": {"experiment": "Half life in human at 1 g administered as 3 hrs of infusion", "format": "ADME, organism-based", "conditions": "in vivo, iv"}, "[12]": {"experiment": "Volume of distribution at steady state in human at 1 g administered as 3 hrs of infusion", "format": "ADME, organism-based", "conditions": "in vivo, iv, read-out: Vdss", "outline": "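Healthy volunteers received 3 h infusions. Plasma concentrations were fit to a noncompartmental model to derive steady-state volume of distribution at the 1 g dose.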"}, "Enterobacter cloacae": {"system": "Enterobacter cloacae", "experiment": "Inhibition of Enterobacter cloacae ECL1003 SHV assessed as cefepime MIC at 4 ug/ml by broth microdilution method", "outline": "(§2)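 CLSI broth microdilution (M07-A9) against clinical strains expressing serine β-lactamases.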"}, "Escherichia coli": {"system": "Escherichia coli", "experiment": "Inhibition of Escherichia coli EC1008 CTX-M-3 assessed as cefepime MIC at 4 ug/ml by broth microdilution method", "outline": "as §2"}, "[13]": {"molecular_target": "Beta-lactamase SHV-5 (Klebsiella pneumoniae) (UniProt P0A3M1)", "sequence (P0A3M1 whole entry)": "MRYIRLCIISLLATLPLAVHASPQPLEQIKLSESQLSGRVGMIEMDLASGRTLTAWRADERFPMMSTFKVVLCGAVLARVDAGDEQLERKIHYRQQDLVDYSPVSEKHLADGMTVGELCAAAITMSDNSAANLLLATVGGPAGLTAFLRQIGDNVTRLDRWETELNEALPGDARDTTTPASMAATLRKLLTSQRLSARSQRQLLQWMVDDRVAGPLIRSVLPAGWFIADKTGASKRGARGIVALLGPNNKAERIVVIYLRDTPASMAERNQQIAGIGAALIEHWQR", "experiment": "Inhibition of Klebsiella pneumoniae KP1011 SHV5 assessed as cefepime MIC at 4 ug/ml by broth microdilution method", "outline": "as §2"}, "[14]": {"molecular_target": "T1, Class A carbapenemase (Enterobacter cloacae) (UniProt A7WP95)", "T1 sequence (whole entry)": "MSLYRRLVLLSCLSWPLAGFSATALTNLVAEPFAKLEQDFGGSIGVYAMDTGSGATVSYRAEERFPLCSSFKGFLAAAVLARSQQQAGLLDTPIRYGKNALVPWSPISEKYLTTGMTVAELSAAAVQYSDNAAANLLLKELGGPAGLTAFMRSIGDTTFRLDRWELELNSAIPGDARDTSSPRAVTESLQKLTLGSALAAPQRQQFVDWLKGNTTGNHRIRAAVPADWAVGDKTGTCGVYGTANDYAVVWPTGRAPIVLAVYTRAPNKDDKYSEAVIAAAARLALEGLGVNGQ", "experiment": "Inhibition of Enterobacter cloacae ECL1058 KPC-3 assessed as biapenem MIC at 4 ug/ml by broth microdilution method"}, "Klebsiella oxytoca [15]": {"system": "Klebsiella oxytoca", "experiment": "Inhibition of Klebsiella oxytoca KX1017 SHV-30 assessed as biapenem MIC at 4 ug/ml by broth microdilution method"}, "Klebsiella pneumoniae [16]": {"system": "Klebsiella pneumoniae", "experiment": "Inhibition of Klebsiella pneumoniae KP1082 KPC-2 assessed as biapenem MIC at 4 ug/ml by broth microdilution method", "outline": "as §1"}, "[17]": {"molecular_target": "T2, Beta-lactamase SHV-1 (Klebsiella pneumoniae) (UniProt P0AD64)", "T2 sequence (whole entry)": "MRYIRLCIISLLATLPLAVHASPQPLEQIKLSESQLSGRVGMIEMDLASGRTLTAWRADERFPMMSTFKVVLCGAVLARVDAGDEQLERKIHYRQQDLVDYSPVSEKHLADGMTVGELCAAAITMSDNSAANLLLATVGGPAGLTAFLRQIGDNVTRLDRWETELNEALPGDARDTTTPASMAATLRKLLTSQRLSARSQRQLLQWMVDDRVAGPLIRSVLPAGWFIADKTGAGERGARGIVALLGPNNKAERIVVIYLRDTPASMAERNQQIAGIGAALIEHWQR", "experiment": "Inhibition of Klebsiella pneumoniae KP1082 SHV-1 assessed as biapenem MIC at 4 ug/ml by broth microdilution method", "outline": "as §1"}, "[18]": {"molecular_target": "Beta-lactamase (Klebsiella pneumoniae) (UniProt Q93LQ9)", "sequence (Q93LQ9 as listed by the source)": "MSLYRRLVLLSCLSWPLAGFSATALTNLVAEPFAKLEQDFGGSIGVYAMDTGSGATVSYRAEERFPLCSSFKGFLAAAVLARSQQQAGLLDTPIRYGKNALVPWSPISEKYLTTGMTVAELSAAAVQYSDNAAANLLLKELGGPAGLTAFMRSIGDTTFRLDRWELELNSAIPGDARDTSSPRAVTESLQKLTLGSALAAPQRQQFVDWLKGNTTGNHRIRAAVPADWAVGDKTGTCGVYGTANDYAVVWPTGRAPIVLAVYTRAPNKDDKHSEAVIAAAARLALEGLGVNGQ", "experiment": "Inhibition of Klebsiella pneumoniae KP1084 KPC-3 assessed as ertapenem MIC at 4 ug/ml by broth microdilution method", "outline": "as §1"}, "[19]": {"molecular_target": "Beta-lactamase TEM (Enterobacter cloacae) (UniProt Q6W9J1)", "sequence (Q6W9J1 as listed by the source)": "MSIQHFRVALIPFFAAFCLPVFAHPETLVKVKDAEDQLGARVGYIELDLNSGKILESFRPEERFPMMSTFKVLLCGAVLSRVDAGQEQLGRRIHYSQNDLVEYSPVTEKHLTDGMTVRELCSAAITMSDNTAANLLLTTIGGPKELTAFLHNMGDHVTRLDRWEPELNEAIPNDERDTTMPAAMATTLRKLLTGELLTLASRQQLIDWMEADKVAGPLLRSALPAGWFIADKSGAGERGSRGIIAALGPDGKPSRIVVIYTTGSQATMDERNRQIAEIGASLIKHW", "experiment": "Inhibition of Enterobacter cloacae ECL1058 TEM-1 assessed as ertapenem MIC at 4 ug/ml by broth microdilution method"}, "Klebsiella pneumoniae [20]": {"system": "Klebsiella pneumoniae", "experiment": "Inhibition of Klebsiella pneumoniae KP1082 KPC-2 assessed as imipenem MIC at 4 ug/ml by broth microdilution method"}, "Klebsiella pneumoniae [21]": {"system": "Klebsiella pneumoniae", "experiment": "Inhibition of Klebsiella pneumoniae KP1088 SHV-11 assessed as imipenem MIC at 4 ug/ml by broth microdilution method", "outline": "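CLSI broth microdilution (M07-A9, 2012) against the clinical K. pneumoniae isolate. Carbapenem MICs were read alone and with 9f held at a fixed 4 μg/mL.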"}, "Klebsiella pneumoniae [22]": {"system": "Klebsiella pneumoniae", "experiment": "Inhibition of Klebsiella pneumoniae KP1004 SHV-11 assessed as ertapenem MIC at 4 ug/ml by broth microdilution method", "outline": "as §1"}, "[23]": {"molecular_target": "Carbapenem-hydrolyzing beta-lactamase KPC (Klebsiella oxytoca) (UniProt Q848S6)", "sequence (Q848S6 whole entry)": "as the sequence (Q93LQ9 as listed by the source) above", "experiment": "Inhibition of Klebsiella oxytoca KX1017 KPC-2 assessed as imipenem MIC at 4 ug/ml by broth microdilution method"}, "Klebsiella oxytoca [24]": {"system": "Klebsiella oxytoca", "experiment": "Inhibition of Klebsiella oxytoca KX1017 OXA-2 assessed as imipenem MIC at 4 ug/ml by broth microdilution method"}},
  "data": [
    {"molecule": "O=C(O)C[C@@H]1CC[C@H](NC(=O)Cc2cccs2)B(O)O1", "note": "[VABORBACTAM]", "values": [
      {"measurement": "MIC", "setting": "Klebsiella pneumoniae [1]", "value": 0.25, "unit": "µg/mL"},
      {"measurement": "MIC", "setting": "Klebsiella pneumoniae [2]", "value": 0.25, "unit": "µg/mL"},
      {"measurement": "MIC", "setting": "Klebsiella pneumoniae [3]", "value": "≤ 0.06", "unit": "µg/mL"},
      {"measurement": "MIC", "setting": "Klebsiella pneumoniae [4]", "value": 1, "unit": "µg/mL"},
      {"measurement": "IC50", "setting": "[5]", "value": "> 1000", "unit": "µM"},
      {"measurement": "IC50", "setting": "[6]", "value": "> 1000", "unit": "µM"},
      {"measurement": "IC50", "setting": "[7]", "value": 1000, "unit": "µM"},
      {"measurement": "Cmax", "setting": "[8]", "value": 735, "unit": "µg/mL"},
      {"measurement": "Vd", "setting": "[9]", "value": 0.48, "unit": "L/kg"},
      {"measurement": "clearance", "setting": "[10]", "value": 16.2, "unit": "mL/min/kg"},
      {"measurement": "half-life", "setting": "[11]", "value": 1.23, "unit": "h"},
      {"measurement": "Vd", "setting": "[12]", "value": 21, "unit": "L"},
      {"measurement": "MIC", "setting": "Enterobacter cloacae", "value": 8, "unit": "µg/mL"},
      {"measurement": "MIC", "setting": "Escherichia coli", "value": 4, "unit": "µg/mL"},
      {"measurement": "MIC", "setting": "[13]", "value": 0.25, "unit": "µg/mL"},
      {"measurement": "MIC", "setting": "[14]", "value": "< 0.06", "unit": "µg/mL"},
      {"measurement": "MIC", "setting": "Klebsiella oxytoca [15]", "value": "< 0.06", "unit": "µg/mL"},
      {"measurement": "MIC", "setting": "Klebsiella pneumoniae [16]", "value": "≤ 0.06", "unit": "µg/mL"},
      {"measurement": "MIC", "setting": "[17]", "value": "< 0.06", "unit": "µg/mL"},
      {"measurement": "MIC", "setting": "[18]", "value": 4, "unit": "µg/mL"},
      {"measurement": "MIC", "setting": "[19]", "value": 0.25, "unit": "µg/mL"},
      {"measurement": "MIC", "setting": "Klebsiella pneumoniae [20]", "value": 0.13, "unit": "µg/mL"},
      {"measurement": "MIC", "setting": "Klebsiella pneumoniae [21]", "value": "≤ 0.06", "unit": "µg/mL"},
      {"measurement": "MIC", "setting": "Klebsiella pneumoniae [22]", "value": "≤ 0.06", "unit": "µg/mL"},
      {"measurement": "MIC", "setting": "[23]", "value": 0.13, "unit": "µg/mL"},
      {"measurement": "MIC", "setting": "Klebsiella oxytoca [24]", "value": 0.13, "unit": "µg/mL"}
    ]}
  ]
}
